Data reported in ChEMBL document CHEMBL5321214, “Targeting the multifaceted neurotoxicity of Alzheimer's disease by tailored functionalisation of the curcumin scaffold” (Eur J Med Chem, 2023).
Calls of active or inactive are those of the source. The rule behind the calls is not given here.

What was measured:
[1] = system: Microglia; test: Cytotoxicity against Sprague-Dawley rat microglial cells assessed as decrease in cell viability at 20 uM incubated for 24 hrs by MTT assay; assay type: toxicity, cell-based
Outline: (§1)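 Primary rat microglia, 6×10^4 cells/well, switched to serum-free medium 1 h before 24 h exposure (1–20 μM, DMSO ≤0.1%). MTT 0.18 mg/mL for 4 h at 37 °C, formazan dissolved in DMSO, absorbance 570 nm (reference 630 nm). Vehicle-treated cells = 100% viability.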

[2] = system: Microglia; test: Antiinflammatory activity against Sprague-Dawley rat microglial cells assessed as downregulation of IL-1 beta mRNA expression at 10 uM pretreated with compound for 1 hr followed by LPS stimulation for 6 hrs by real-time PCR analysis; assay type: functional, cell-based; conditions: time 7.0 hrs
Outline: (§2)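 Primary cortical microglia (postnatal day 1 rat pups, shaken off mixed glial cultures, ~97% Iba1-positive). Compound (DMSO ≤0.1%) for 1 h, then 100 ng/mL ultra-pure E. coli LPS for 6 h. QIAzol RNA extraction, SuperScript IV reverse transcription, real-time PCR. Mean ± SEM, n = 3 in triplicate; one-way ANOVA, Holm-Sidak test.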

[3] = system: Microglia; test: Antiinflammatory activity against Sprague-Dawley rat microglial cells assessed as inhibition of LPS-induced TNF-alpha production at 1 to 10 uM pretreated with compound for 1 hr followed by LPS stimulation for 24 hrs by ELISA; assay type: functional, cell-based; conditions: dose 1-10 µM, time 25.0 hrs
Outline: (§3)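 Primary cortical rat microglia in DMSO (≤0.1%) or vehicle for 1 h, then 100 ng/mL LPS for 24 h. TNF-α and IL-1β in culture medium by ELISA against standard curves (pg/mL), expressed as % of LPS-stimulated cultures. Mean ± SEM of 3 independent experiments; one-way ANOVA, Holm-Sidak test.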

[4] = system: Microglia; test: Antiinflammatory activity against Sprague-Dawley rat microglial cells assessed as downregulation of TNF-alpha mRNA expression at 10 uM pretreated with compound for 1 hr followed by LPS stimulation for 6 hrs by real-time PCR analysis; assay type: functional, cell-based; conditions: time 7.0 hrs; outline: as §2
[5] = system: Microglia; test: Antiinflammatory activity against Sprague-Dawley rat microglial cells assessed as downregulation of NLRP3 mRNA expression at 10 uM pretreated with compound for 1 hr followed by LPS stimulation for 6 hrs by real-time PCR analysis; assay type: functional, cell-based; conditions: time 7.0 hrs; outline: as §2
[6] = Effect on TNF-alpha release in Sprague-Dawley rat microglial cells at 10 uM by ELISA; assay type: toxicity, cell-based; conditions: microglia; outline: as §3
[7] = system: Microglia; test: Antiinflammatory activity against Sprague-Dawley rat microglial cells assessed as inhibition of LPS-induced IL-1 beta production at 1 to 10 uM pretreated with compound for 1 hr followed by LPS stimulation for 24 hrs by ELISA; assay type: functional, cell-based; conditions: dose 1-10 µM, time 25.0 hrs; outline: as §3
[8] = Effect on IL-1 beta release in Sprague-Dawley rat microglial cells at 10 uM by ELISA; assay type: toxicity, cell-based; conditions: microglia; outline: as §3
[9] = molecular target: Amyloid-beta precursor protein (Homo sapiens) (UniProt P05067); test: Anti-oligomeric activity against Abeta42 (unknown origin) assessed as depletion of the formation of toxic HMW Abeta42 oligomers at 5 uM measured at day 7 from sample solubilization by capillary electrophoresis assay; conditions: time 7.0 day
Outline: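 Aβ42 stock diluted to 221 μM in 20 mM sodium phosphate pH 7.4 containing compound (ethanol stocks 1.53 mM). Capillary electrophoresis: BGE 80 mM sodium phosphate pH 7.4, 30 mbar × 3 s hydrodynamic injection, +12 kV, 25 °C, 200 nm detection. Oligomers assigned by effective mobility; HMW oligomer peak quantified semiquantitatively as normalised area %.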

[10] = Effect on IL-1 beta release in Sprague-Dawley rat microglial cells at 20 uM by ELISA; assay type: toxicity, cell-based; conditions: microglia; outline: as §3
[11] = system: SH-SY5Y; test: Antioxidant activity in human SH-SY5Y cells assessed as increase in intracellular GSH level at 2.5 uM incubated for 24 hrs by […] fluorescence analysis; assay type: functional
Outline: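 SH-SY5Y (2×10^4 cells/well) grown 24 h, then exposed to 2.5 μM for 24 h at 37 °C. Fluorescent probe added 30 min at 37 °C; read at ex 355/em 460 nm. GSH (μM) from a GSH standard curve. Mean ± SEM of three experiments; one-way ANOVA with Dunnett's test.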

[12] = molecular target: Keap1/Nrf2 (Homo sapiens) (UniProt Q16236+Q14145); test: Activation of Keap1/Nrf2 in human SH-SY5Y cells assessed as Nrf2 nuclear translocation by measuring increase in nuclear to cytosolic Nrf2 ratio at 2.5 uM incubated for 3 hrs by western blot analysis; assay type: cell-based
Outline: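 SH-SY5Y seeded 2×10^6 cells/dish, grown 24 h, then exposed 3 h at 37 °C, 5% CO2. Nuclear and cytosolic fractions immunoblotted for Nrf2, membranes stripped and reprobed for β-actin and lamin B1 as loading references. Mean ± SEM of three independent experiments; one-way ANOVA with Dunnett's test.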

[13] = system: Microglia; test: Cytotoxicity against Sprague-Dawley rat microglial cells assessed as effect on cell viability at 1 to 20 uM incubated for 24 hrs by MTT assay; assay type: toxicity, cell-based; conditions: dose 1-20 µM; outline: as §1
[14] = system: SH-SY5Y; test: Cytotoxicity against human SH-SY5Y cells assessed as effect on cell viability at 1.25 to 40 uM incubated for 24 hrs by MTT assay; assay type: toxicity, cell-based; conditions: dose 1.25-40 µM
Outline: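 SH-SY5Y, 2×10^4 cells/well, grown 24 h then exposed 24 h (1.25–40 μM) at 37 °C, 5% CO2. MTT 0.5 mg/mL in HBSS for 2 h, washed, formazan dissolved in isopropanol, read at 570 nm (reference 690 nm).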

[15] = system: Microglia; test: Antiinflammatory activity against Sprague-Dawley rat microglial cells assessed as inhibition of LPS-induced TNF-alpha production at 1 to 20 uM pretreated with compound for 1 hr followed by LPS stimulation for 24 hrs by ELISA; assay type: functional, cell-based; conditions: dose 1-20 µM, time 25.0 hrs; outline: as §3
[16] = system: Microglia; test: Antiinflammatory activity against Sprague-Dawley rat microglial cells assessed as inhibition of LPS-induced IL-1 beta production at 1 to 20 uM pretreated with compound for 1 hr followed by LPS stimulation for 24 hrs by ELISA; assay type: functional, cell-based; conditions: dose 1-20 µM, time 25.0 hrs; outline: as §3
[17] = system: SH-SY5Y; test: Antioxidant activity in human SH-SY5Y cells assessed as reduction in intracellular ROS formation at 2.5 uM incubated for 24 hrs followed by incubation with t-BuOOH for 30 mins by H2DCF-DA staining based fluorescence analysis; assay type: functional; conditions: time 24.5 hrs
Outline: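 SH-SY5Y (2×10^4 cells/well) exposed to 2.5 μM for 24 h, loaded with H2DCF-DA 30 min at room temperature, probe removed, then challenged with 50 μM t-BuOOH 30 min at room temperature. Fluorescence ex 485/em 535 nm, expressed as % ROS increase. Three independent experiments; one-way ANOVA with Dunnett's test.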

[18] = Effect on TNF-alpha release in Sprague-Dawley rat microglial cells at 20 uM by ELISA; assay type: toxicity, cell-based; conditions: microglia; outline: as §3

Sequence of Amyloid-beta precursor protein (Homo sapiens) (P05067 whole entry): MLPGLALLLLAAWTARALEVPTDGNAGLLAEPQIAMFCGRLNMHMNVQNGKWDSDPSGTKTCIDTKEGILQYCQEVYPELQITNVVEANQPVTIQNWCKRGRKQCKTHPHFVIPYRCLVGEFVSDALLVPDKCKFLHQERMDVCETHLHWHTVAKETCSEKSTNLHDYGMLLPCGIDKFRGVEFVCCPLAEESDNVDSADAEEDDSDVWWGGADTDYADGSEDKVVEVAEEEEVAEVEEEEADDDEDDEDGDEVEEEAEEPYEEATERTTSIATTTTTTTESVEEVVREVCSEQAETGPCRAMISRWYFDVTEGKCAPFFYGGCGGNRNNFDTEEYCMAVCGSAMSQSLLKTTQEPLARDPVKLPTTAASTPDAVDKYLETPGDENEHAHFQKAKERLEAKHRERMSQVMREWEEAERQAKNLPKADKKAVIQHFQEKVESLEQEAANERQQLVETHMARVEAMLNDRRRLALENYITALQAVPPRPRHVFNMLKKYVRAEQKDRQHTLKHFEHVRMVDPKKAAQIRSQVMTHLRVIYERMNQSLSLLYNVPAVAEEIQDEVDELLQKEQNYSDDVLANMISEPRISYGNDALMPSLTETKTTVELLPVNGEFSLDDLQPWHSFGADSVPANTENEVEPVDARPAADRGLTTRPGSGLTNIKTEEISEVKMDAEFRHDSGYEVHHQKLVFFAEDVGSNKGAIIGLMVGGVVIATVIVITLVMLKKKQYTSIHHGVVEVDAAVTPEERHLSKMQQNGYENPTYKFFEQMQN
Sequence of Keap1/Nrf2 (Homo sapiens) (Q14145 whole entry, looked up): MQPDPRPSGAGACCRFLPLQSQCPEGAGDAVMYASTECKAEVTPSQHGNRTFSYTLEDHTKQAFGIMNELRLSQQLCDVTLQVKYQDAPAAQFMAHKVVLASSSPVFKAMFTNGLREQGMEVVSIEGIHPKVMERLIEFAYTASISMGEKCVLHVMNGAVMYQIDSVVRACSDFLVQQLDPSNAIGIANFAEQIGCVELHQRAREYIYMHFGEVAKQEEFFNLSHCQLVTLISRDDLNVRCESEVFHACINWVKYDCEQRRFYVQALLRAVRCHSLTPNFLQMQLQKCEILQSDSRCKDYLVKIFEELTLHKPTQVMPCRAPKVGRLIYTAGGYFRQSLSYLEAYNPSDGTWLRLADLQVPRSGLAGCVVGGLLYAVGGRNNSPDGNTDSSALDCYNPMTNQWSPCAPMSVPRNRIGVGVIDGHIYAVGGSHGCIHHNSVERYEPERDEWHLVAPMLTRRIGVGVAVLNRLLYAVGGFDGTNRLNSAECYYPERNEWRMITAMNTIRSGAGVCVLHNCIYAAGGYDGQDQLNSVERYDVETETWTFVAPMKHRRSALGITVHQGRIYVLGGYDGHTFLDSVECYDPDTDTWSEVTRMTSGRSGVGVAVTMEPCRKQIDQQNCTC
Sequence of Keap1/Nrf2 (Homo sapiens) (Q16236 whole entry, looked up): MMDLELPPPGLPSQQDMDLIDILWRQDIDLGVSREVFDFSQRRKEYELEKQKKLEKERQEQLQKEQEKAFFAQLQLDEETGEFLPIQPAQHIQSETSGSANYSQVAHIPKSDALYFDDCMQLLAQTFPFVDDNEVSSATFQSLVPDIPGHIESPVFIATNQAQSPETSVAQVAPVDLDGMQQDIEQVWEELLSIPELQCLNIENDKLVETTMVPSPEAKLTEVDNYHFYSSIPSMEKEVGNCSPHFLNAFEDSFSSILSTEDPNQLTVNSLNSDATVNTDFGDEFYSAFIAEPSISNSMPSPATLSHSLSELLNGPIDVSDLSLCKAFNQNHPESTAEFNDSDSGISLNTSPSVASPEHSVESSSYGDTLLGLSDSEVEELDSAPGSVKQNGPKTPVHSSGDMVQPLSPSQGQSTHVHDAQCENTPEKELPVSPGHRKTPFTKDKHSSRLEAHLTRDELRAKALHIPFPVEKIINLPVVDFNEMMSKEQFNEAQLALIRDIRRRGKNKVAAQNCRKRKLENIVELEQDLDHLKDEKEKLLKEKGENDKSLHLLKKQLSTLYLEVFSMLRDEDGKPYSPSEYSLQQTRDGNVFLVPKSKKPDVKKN

| SMILES | Activity [1] | Activity [2] | Activity [3] | Activity [4] | Activity [5] | Activity [6] | Activity [7] | Activity [8] | Activity [9] | Activity [10] | Activity [11] | Activity [12] | Activity [13] | Activity [14] | Activity [15] | Activity [16] | inhibition at 2.5 µM [17] [%] | Activity [18] | Activity [17] |
| --- | --- | --- | --- | --- | --- | --- | --- | --- | --- | --- | --- | --- | --- | --- | --- | --- | --- | --- | --- |
| COc1cc(/C=C/C(=O)CC(=O)/C=C/c2ccc(O)c(OC)c2)ccc1O [CURCUMIN] | Toxic | Active | Active | Active | Active | Non-Toxic | Active | Non-Toxic | Active | – | – | – | – | – | – | – | – | – | – |
| CCOC(=O)C/C(C(=O)/C=C/c1ccc(OC)cc1)=C(O)\C=C\c1ccc(OC)cc1 | – | Active | – | Active | Active | – | – | – | inactive | Non-Toxic | Active | inactive | Non-Toxic | Non-Toxic | Active | Active | 38 | Non-Toxic | – |
| COc1ccc(/C=C/C(=O)/C=C(O)/C=C/c2ccc(OC)cc2)cc1 | – | inactive | – | inactive | inactive | – | – | – | inactive | Non-Toxic | inactive | inactive | Non-Toxic | Non-Toxic | inactive | inactive | – | Non-Toxic | inactive |
